Measurements as given in ChEMBL document CHEMBL1148687, “Identification of a novel 4-aminomethylpiperidine class of M3 muscarinic receptor antagonists and structural insight into their M3 selectivity” (J Med Chem, 2006).

Legend:
Format in all cases: cell-based
[1] = biological target: T1, Muscarinic acetylcholine receptor M3 (Homo sapiens, UniProt P20309); test: Inhibition of [3H]NMS binding to human cloned M3 receptor expressed in CHO cells
Summary of the method: (§1)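 Competition against specific [3H]-NMS binding on membranes of CHO cells expressing cloned human receptor subtypes. Assay buffer 50 mM Tris-HCl, 10 mM MgCl2, 1 mM EDTA, pH 7.4, highest final concentration 10 µM.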
Target sequence in this assay (P20309 whole entry): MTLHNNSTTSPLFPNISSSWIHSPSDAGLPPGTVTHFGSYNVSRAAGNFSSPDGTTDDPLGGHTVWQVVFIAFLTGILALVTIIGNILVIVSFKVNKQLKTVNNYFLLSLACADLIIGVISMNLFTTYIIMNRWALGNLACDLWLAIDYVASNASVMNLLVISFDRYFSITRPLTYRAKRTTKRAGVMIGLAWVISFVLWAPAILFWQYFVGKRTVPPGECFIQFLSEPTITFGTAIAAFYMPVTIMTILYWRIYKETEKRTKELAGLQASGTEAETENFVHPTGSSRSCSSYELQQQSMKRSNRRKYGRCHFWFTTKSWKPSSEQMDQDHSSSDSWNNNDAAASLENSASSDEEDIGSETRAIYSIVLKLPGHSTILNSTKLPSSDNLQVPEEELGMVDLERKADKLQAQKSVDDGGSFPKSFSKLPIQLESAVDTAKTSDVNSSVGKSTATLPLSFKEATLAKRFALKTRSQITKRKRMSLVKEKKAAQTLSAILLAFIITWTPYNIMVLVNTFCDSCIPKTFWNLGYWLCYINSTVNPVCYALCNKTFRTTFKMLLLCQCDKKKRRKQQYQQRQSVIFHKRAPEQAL

[2] = biological target: T1, Muscarinic acetylcholine receptor M3; test: Inhibition of [3H]NMS binding to human cloned M3 receptor expressed in CHO cells at 1 uM
Target sequence in this assay (P20309 whole entry, looked up): as the sequence (P20309 whole entry) above

[3] = biological target: T2, Muscarinic acetylcholine receptor M5 (Homo sapiens, UniProt P08912); test: Inhibition of [3H]NMS binding to human cloned M5 receptor expressed in CHO cells; summary of the method: as §1
T2 sequence (P08912 whole entry): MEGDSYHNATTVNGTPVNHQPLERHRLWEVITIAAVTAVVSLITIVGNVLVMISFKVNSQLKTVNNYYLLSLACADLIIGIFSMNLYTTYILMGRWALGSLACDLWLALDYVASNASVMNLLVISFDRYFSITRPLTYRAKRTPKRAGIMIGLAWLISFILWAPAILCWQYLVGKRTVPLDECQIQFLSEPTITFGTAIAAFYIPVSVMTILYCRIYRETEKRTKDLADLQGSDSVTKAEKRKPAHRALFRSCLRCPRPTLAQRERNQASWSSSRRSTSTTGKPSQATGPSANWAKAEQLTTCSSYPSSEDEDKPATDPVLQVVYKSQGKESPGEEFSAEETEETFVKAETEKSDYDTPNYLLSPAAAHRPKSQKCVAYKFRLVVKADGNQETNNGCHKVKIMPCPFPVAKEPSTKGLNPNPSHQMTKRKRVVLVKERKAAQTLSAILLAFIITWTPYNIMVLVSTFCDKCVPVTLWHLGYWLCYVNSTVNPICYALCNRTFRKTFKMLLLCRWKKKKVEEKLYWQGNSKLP

[4] = biological target: T3, Muscarinic acetylcholine receptor M4 (Homo sapiens, UniProt P08173); test: Inhibition of [3H]NMS binding to human cloned M4 receptor expressed in CHO cells; summary of the method: as §1
T3 sequence (P08173 whole entry): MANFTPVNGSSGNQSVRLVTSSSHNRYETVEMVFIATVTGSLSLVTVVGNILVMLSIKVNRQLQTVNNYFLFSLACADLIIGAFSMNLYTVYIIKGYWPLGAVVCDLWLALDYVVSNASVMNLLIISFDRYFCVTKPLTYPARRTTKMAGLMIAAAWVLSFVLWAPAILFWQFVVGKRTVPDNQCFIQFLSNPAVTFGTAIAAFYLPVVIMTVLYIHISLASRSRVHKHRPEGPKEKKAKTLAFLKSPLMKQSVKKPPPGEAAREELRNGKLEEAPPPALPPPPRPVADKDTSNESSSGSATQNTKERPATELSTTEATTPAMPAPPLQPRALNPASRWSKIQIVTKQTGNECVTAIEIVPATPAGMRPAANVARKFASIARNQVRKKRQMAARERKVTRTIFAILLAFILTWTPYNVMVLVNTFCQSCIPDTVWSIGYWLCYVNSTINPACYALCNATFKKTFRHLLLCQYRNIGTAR

[5] = biological target: T4, Muscarinic acetylcholine receptor M1 (Homo sapiens, UniProt P11229); test: Inhibition of [3H]NMS binding to human cloned M1 receptor expressed in CHO cells; summary of the method: as §1
T4 sequence (P11229 whole entry): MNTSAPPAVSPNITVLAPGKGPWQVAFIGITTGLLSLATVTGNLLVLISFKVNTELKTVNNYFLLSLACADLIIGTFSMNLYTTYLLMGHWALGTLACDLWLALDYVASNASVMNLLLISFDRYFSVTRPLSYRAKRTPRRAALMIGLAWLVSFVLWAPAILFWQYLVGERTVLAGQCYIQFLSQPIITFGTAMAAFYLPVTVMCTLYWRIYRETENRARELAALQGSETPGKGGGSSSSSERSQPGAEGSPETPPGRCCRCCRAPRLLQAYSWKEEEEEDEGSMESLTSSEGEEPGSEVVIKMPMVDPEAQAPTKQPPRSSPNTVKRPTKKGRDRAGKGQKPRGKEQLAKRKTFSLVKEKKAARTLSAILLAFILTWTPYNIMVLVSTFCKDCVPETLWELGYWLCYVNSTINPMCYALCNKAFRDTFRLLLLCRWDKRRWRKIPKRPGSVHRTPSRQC

| Ki [1] | inhibition [2] | Ki [3] | Ki [4] | Ki [5] | Structure (SMILES) |
| --- | --- | --- | --- | --- | --- |
| 29 nM | 88% | – | – | – | O=C(NCCC1CCNCC1)[C@H]1CCCN1C(=O)[C@@H]1CCCN1C(=O)CC(c1ccccc1)(c1ccccc1)c1ccccc1 |
| 1.2 nM | – | 950 nM | 24 nM | 260 nM | O=C(NCCC1CCNCC1)[C@H]1CCCN1C(=O)[C@@H]1C[C@@H](O)CN1C(=O)CC(c1ccc(Cl)cc1)(c1ccc(Cl)cc1)c1ccc(Cl)cc1 |
| – | 7% | – | – | – | O=C([C@H]1CCCN1C(=O)[C@@H]1CCCN1C(=O)CC(c1ccccc1)(c1ccccc1)c1ccccc1)N1CC2CNCC2C1 (some centres undefined) |
| – | -2% | – | – | – | O=C([C@H]1CCCN1C(=O)[C@@H]1CCCN1C(=O)CC(c1ccccc1)(c1ccccc1)c1ccccc1)N1CCCNCC1 |
| – | 12% | – | – | – | O=C([C@H]1CCCN1C(=O)[C@@H]1CCCN1C(=O)CC(c1ccccc1)(c1ccccc1)c1ccccc1)N1CCCNC1 |
| – | 0% | – | – | – | Nc1cccc(NC(=O)[C@H]2CCCN2C(=O)[C@@H]2CCCN2C(=O)CC(c2ccccc2)(c2ccccc2)c2ccccc2)c1 |
| 2.4 nM | – | > 5400 nM | 180 nM | 800 nM | CC(C)NC(=O)[C@H]1CCCN1C(=O)[C@@H]1C[C@@H](O)CN1C(=O)CC(c1ccc(F)cc1)(c1ccc(F)cc1)c1ccc(F)cc1 |
| 0.51 nM | – | 1600 nM | 41 nM | 270 nM | CN1CCC(CNC(=O)[C@H]2CCCN2C(=O)[C@@H]2C[C@@H](O)CN2C(=O)CC(c2ccc(F)cc2)(c2ccc(F)cc2)c2ccc(F)cc2)CC1 |
| 49 nM | 82% | – | – | – | O=C(NCC1CCNCC1)[C@H]1CCCN1C(=O)[C@@H]1CCCN1C(=O)CC(c1ccccc1)(c1ccccc1)c1ccccc1 |
| 0.51 nM | – | 3200 nM | 48 nM | 210 nM | O=C(NCC1CCN(C2CCCC2)CC1)[C@H]1CCCN1C(=O)[C@@H]1C[C@@H](O)CN1C(=O)CC(c1ccc(F)cc1)(c1ccc(F)cc1)c1ccc(F)cc1 |
| – | 7% | – | – | – | O=C([C@H]1CCCN1C(=O)[C@@H]1CCCN1C(=O)CC(c1ccccc1)(c1ccccc1)c1ccccc1)N1CCC2NCCC21 (some centres undefined) |
| 23 nM | 91% | – | – | – | O=C(NC[C@@H]1CCCNC1)[C@H]1CCCN1C(=O)[C@@H]1CCCN1C(=O)CC(c1ccccc1)(c1ccccc1)c1ccccc1 |
| 2.8 nM | – | > 5100 nM | 150 nM | 2000 nM | O=C(NCCC1CCNCC1)[C@H]1CCCN1C(=O)[C@@H]1C[C@@H](O)CN1C(=O)CC(c1ccccc1)(c1ccccc1)c1ccccc1 |
| 48 nM | 80% | – | – | – | N[C@H]1CCCC[C@@H]1NC(=O)[C@H]1CCCN1C(=O)[C@@H]1CCCN1C(=O)CC(c1ccccc1)(c1ccccc1)c1ccccc1 |
| – | 9% | – | – | – | NCc1ccc(NC(=O)[C@H]2CCCN2C(=O)[C@@H]2CCCN2C(=O)CC(c2ccccc2)(c2ccccc2)c2ccccc2)cc1 |
| – | 22% | – | – | – | NC1CCCN(C(=O)[C@H]2CCCN2C(=O)[C@@H]2CCCN2C(=O)CC(c2ccccc2)(c2ccccc2)c2ccccc2)C1 (some centres undefined) |
| – | 10% | – | – | – | Nc1ccccc1CNC(=O)[C@H]1CCCN1C(=O)[C@@H]1CCCN1C(=O)CC(c1ccccc1)(c1ccccc1)c1ccccc1 (stereo in doubt; 46) |
| – | 2% | – | – | – | NCCCNC(=O)[C@H]1CCCN1C(=O)[C@@H]1CCCN1C(=O)CC(c1ccccc1)(c1ccccc1)c1ccccc1 |
| – | 6% | – | – | – | Nc1cccc(CNC(=O)[C@H]2CCCN2C(=O)[C@@H]2CCCN2C(=O)CC(c2ccccc2)(c2ccccc2)c2ccccc2)c1 |
| 1.6 nM | – | 2700 nM | 120 nM | 460 nM | O=C(NC[C@@H]1CCCNC1)[C@H]1CCCN1C(=O)[C@@H]1C[C@@H](O)CN1C(=O)CC(c1ccc(Cl)cc1)(c1ccc(Cl)cc1)c1ccc(Cl)cc1 |
| – | 6% | – | – | – | Nc1ccc(CNC(=O)[C@H]2CCCN2C(=O)[C@@H]2CCCN2C(=O)CC(c2ccccc2)(c2ccccc2)c2ccccc2)cc1 |
| – | 12% | – | – | – | NCc1cccc(NC(=O)[C@H]2CCCN2C(=O)[C@@H]2CCCN2C(=O)CC(c2ccccc2)(c2ccccc2)c2ccccc2)c1 |

| Ki [1] | inhibition [2] | Ki [3] | Ki [4] | Ki [5] | Structure (SMILES) |
| --- | --- | --- | --- | --- | --- |
| – | 11% | – | – | – | Nc1ccccc1NC(=O)[C@H]1CCCN1C(=O)[C@@H]1CCCN1C(=O)CC(c1ccccc1)(c1ccccc1)c1ccccc1 |
| – | 28% | – | – | – | O=C(NCC1CCCCN1)[C@H]1CCCN1C(=O)[C@@H]1CCCN1C(=O)CC(c1ccccc1)(c1ccccc1)c1ccccc1 (some centres undefined) |
| – | 8% | – | – | – | Nc1ccc(NC(=O)[C@H]2CCCN2C(=O)[C@@H]2CCCN2C(=O)CC(c2ccccc2)(c2ccccc2)c2ccccc2)cc1 |
| 0.17 nM | – | 1600 nM | 20 nM | 65 nM | O=C(NCC1CCN(CC2CC2)CC1)[C@H]1CCCN1C(=O)[C@@H]1C[C@@H](O)CN1C(=O)CC(c1ccc(F)cc1)(c1ccc(F)cc1)c1ccc(F)cc1 |
| – | 7% | – | – | – | NCC1CCN(C(=O)[C@H]2CCCN2C(=O)[C@@H]2CCCN2C(=O)CC(c2ccccc2)(c2ccccc2)c2ccccc2)C1 (some centres undefined) |
| – | 33% | – | – | – | O=C(NCC1CCNC1)[C@H]1CCCN1C(=O)[C@@H]1CCCN1C(=O)CC(c1ccccc1)(c1ccccc1)c1ccccc1 (some centres undefined) |
| 0.39 nM | – | 1700 nM | 39 nM | 300 nM | O=C(NC[C@@H]1CCCNC1)[C@H]1CCCN1C(=O)[C@@H]1C[C@@H](O)CN1C(=O)CC(c1ccc(F)cc1)(c1ccc(F)cc1)c1ccc(F)cc1 |
| – | 40% | – | – | – | N[C@@H]1CCCC[C@@H]1NC(=O)[C@H]1CCCN1C(=O)[C@@H]1CCCN1C(=O)CC(c1ccccc1)(c1ccccc1)c1ccccc1 |
| – | -4% | – | – | – | NCCNC(=O)[C@H]1CCCN1C(=O)[C@@H]1CCCN1C(=O)CC(c1ccccc1)(c1ccccc1)c1ccccc1 |
| – | 4% | – | – | – | O=C(NC1CCNCC1)[C@H]1CCCN1C(=O)[C@@H]1CCCN1C(=O)CC(c1ccccc1)(c1ccccc1)c1ccccc1 |
| 4.2 nM | – | > 5100 nM | 480 nM | 1800 nM | O=C(NCC1CCNCC1)[C@H]1CCCN1C(=O)[C@@H]1C[C@@H](O)CN1C(=O)CC(c1ccccc1)(c1ccccc1)c1ccccc1 |
| 150 nM | 59% | – | – | – | NCC1CCN(C(=O)[C@H]2CCCN2C(=O)[C@@H]2CCCN2C(=O)CC(c2ccccc2)(c2ccccc2)c2ccccc2)CC1 |
| 170 nM | 59% | – | – | – | NC1CCCC(NC(=O)[C@H]2CCCN2C(=O)[C@@H]2CCCN2C(=O)CC(c2ccccc2)(c2ccccc2)c2ccccc2)C1 (some centres undefined) |
| – | -7% | – | – | – | NC1CCC(NC(=O)[C@H]2CCCN2C(=O)[C@@H]2CCCN2C(=O)CC(c2ccccc2)(c2ccccc2)c2ccccc2)CC1 (some centres undefined) |
| – | 0% | – | – | – | NC1CCN(C(=O)[C@H]2CCCN2C(=O)[C@@H]2CCCN2C(=O)CC(c2ccccc2)(c2ccccc2)c2ccccc2)C1 (some centres undefined) |
| – | -4% | – | – | – | O=C(NC1CCNC1)[C@H]1CCCN1C(=O)[C@@H]1CCCN1C(=O)CC(c1ccccc1)(c1ccccc1)c1ccccc1 (some centres undefined) |
| – | 12% | – | – | – | O=C([C@H]1CCCN1C(=O)[C@@H]1CCCN1C(=O)CC(c1ccccc1)(c1ccccc1)c1ccccc1)N1CCNCC1 |
| 0.53 nM | – | 3100 nM | 31 nM | 220 nM | O=C(NCC1CCN(CC2CCC2)CC1)[C@H]1CCCN1C(=O)[C@@H]1C[C@@H](O)CN1C(=O)CC(c1ccc(F)cc1)(c1ccc(F)cc1)c1ccc(F)cc1 |
| – | 5% | – | – | – | NCC1CCCCN1C(=O)[C@H]1CCCN1C(=O)[C@@H]1CCCN1C(=O)CC(c1ccccc1)(c1ccccc1)c1ccccc1 (some centres undefined) |
| – | 32% | – | – | – | NCC1CCCN(C(=O)[C@H]2CCCN2C(=O)[C@@H]2CCCN2C(=O)CC(c2ccccc2)(c2ccccc2)c2ccccc2)C1 (some centres undefined) |
| – | 5% | – | – | – | Nc1ccccc1CNC(=O)[C@H]1CCCN1C(=O)[C@@H]1CCCN1C(=O)CC(c1ccccc1)(c1ccccc1)c1ccccc1 (stereo in doubt; 45) |
